Experimental findings from publication PMC6923798 (Bioorganic chemistry, 2018) are described below.

For one assay, the system named is IL-6. Put plainly: IL-6 ELISA in K-562 cells. The assay is classed as cell-based, human. A digest of the protocol: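 K-562 cells exposed 24 h to vehicle (DMSO), test compound at 10 μM or dexamethasone (positive control). IL-6 secreted into cell-free supernatant quantified by human IL-6 ELISA kit. Expressed as % of vehicle control, mean ± SD of three independent experiments, each in triplicate. Time course: in 12-well plates, medium changed when compound (10 μM) added, and media sampled at 0, 1, 4, 8, 12, 24, 48 h.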

For another assay, the system named is A549/ATCC. In words: NCI in vitro five dose anticancer assay. It is filed as cell-based, human.
For a further assay, the target named is c-Src (Homo sapiens, UniProt P12931). In words: Src kinase assay. The assay is classed as biochemical.
Chain of c-Src (P12931 whole entry): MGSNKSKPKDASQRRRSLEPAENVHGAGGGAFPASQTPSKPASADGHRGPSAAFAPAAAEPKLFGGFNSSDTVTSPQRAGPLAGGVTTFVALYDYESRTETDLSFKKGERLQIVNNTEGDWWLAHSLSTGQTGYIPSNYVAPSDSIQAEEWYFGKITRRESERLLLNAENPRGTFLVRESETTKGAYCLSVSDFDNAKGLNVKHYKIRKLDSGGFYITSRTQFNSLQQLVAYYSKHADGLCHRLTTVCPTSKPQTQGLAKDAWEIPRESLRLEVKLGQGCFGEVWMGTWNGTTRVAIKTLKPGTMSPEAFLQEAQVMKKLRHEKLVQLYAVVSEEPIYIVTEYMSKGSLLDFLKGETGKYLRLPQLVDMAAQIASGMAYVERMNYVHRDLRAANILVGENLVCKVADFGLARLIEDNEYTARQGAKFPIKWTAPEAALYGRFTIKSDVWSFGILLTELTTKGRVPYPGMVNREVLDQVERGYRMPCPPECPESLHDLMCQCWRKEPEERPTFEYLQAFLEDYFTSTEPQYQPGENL
A further assay deals with STAT3. Put plainly: STAT3 activation assay. The assay is classed as cell-based, human. To be noted: K-562 cells, 10 μM, 24 h, nuclear extracts. An outline of the steps: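 K562 cells seeded overnight in 10 cm plates, then given vehicle, test compound (10 μM) or WP1066 (positive control) for 24 h. Nuclear fractions extracted by kit. STAT3 activation measured in nuclear extracts by TransAM STAT3 ELISA per manufacturer. Mean ± SD of three independent experiments, each in triplicate.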

Regarding `COc1ccc(C=CC(=O)c2ccc(NC(=O)CSc3nnc(-c4cc(OC)c(OC)c(OC)c4)o3)cc2)cc1` [Compound 8v, N-(4-(3-(4-Methoxyphenyl)acryloyl)phenyl)-2-((5-(3,4,5-trimethoxy-phenyl)-1,3,4-oxadiazol-2-yl)thio)acetamide], in the assay with IL-6 (Homo sapiens, K562, 24 h, read-out: IL-6 protein levels (% of control)), the activity at 10 µM turned out to be 20%. Besides, in the assay on IL-6 (K-562 cells, 10 μM, time course), the “IL-6 levels after 48 h” value is reported as “still downregulated”. Further, the “time of initial downregulation of IL-6 protein levels after treatment” value in the assay on IL-6 (K-562 cells, 10 μM, time course 0-48 h) came to 8 h. This compound gave a TGI with A549/ATCC (A549/ATCC, Non-Small Cell Lung Cancer, five dose, 48 h, SRB) of 3.53 µM. Halving of growth with A549/ATCC (Homo sapiens, A549, 48 h) (GI50) required 1840 nM. Moreover, half-maximal inhibition at c-Src (IC50) required 960 ± 200 nM. The “inhibition of STAT3 activation” value in the assay with STAT3 is on record as “most effective”.

The term TGI denotes the concentration giving total growth inhibition. Low values mean more potent growth arrest, high ones less potent growth arrest. One may read the GI50 as the concentration that inhibits growth by half. A high value points to less potent growth inhibition. By IC50 is commonly meant the concentration that gives 50% inhibition. A lower IC50 goes with greater potency in that assay.
